Assay results reported in ChEMBL document CHEMBL4229549, “Discovery and structural characterization of peficitinib (ASP015K) as a novel and potent JAK inhibitor” (Bioorg Med Chem, 2018).
pIC50: −log10 of the molar value.

What was measured:
[1] = Intrinsic clearance in rat liver microsomes; format: ADME, microsome; conditions: read-out: CLH
How it was run: (§1)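 Compound at 0.2 or 1.0 µM incubated with male SD rat liver microsomes (0.2 mg protein/mL) plus 1 mM NADPH and 0.1 mM EDTA in 100 mM phosphate buffer at 37°C. Percentage remaining was measured by LC/MS/MS. Run in duplicate.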

[2] = Inhibition of JAK1/JAK3 in rat splenocytes assessed as reduction in IL-2-induced T cell proliferation; format: cell-based
How it was run: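 Male Lewis rat splenocytes, 1.5×10^6 cells/mL in RPMI1640 with 10% FBS and 50 µM 2-mercaptoethanol, primed with concanavalin A 24 h at 37°C to induce IL-2 receptor. Then incubated with IL-2 plus compound at designated concentrations for 3 days. Proliferation read by alamarBlue after 6 h (ex 545/em 590 nm). Duplicate or triplicate wells, IC50 by linear or Sigmoid-Emax regression.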

[3] = target: T1, Tyrosine-protein kinase JAK3 (Homo sapiens, UniProt P52333); assay: Inhibition of recombinant human N-terminal His-tagged JAK3 catalytic domain (795 to 1124 residues) expressed in baculovirus expression system using Biotin-Lyn-Substrate2 after 1 hr by ELISA
T1 sequence (P52333 whole entry): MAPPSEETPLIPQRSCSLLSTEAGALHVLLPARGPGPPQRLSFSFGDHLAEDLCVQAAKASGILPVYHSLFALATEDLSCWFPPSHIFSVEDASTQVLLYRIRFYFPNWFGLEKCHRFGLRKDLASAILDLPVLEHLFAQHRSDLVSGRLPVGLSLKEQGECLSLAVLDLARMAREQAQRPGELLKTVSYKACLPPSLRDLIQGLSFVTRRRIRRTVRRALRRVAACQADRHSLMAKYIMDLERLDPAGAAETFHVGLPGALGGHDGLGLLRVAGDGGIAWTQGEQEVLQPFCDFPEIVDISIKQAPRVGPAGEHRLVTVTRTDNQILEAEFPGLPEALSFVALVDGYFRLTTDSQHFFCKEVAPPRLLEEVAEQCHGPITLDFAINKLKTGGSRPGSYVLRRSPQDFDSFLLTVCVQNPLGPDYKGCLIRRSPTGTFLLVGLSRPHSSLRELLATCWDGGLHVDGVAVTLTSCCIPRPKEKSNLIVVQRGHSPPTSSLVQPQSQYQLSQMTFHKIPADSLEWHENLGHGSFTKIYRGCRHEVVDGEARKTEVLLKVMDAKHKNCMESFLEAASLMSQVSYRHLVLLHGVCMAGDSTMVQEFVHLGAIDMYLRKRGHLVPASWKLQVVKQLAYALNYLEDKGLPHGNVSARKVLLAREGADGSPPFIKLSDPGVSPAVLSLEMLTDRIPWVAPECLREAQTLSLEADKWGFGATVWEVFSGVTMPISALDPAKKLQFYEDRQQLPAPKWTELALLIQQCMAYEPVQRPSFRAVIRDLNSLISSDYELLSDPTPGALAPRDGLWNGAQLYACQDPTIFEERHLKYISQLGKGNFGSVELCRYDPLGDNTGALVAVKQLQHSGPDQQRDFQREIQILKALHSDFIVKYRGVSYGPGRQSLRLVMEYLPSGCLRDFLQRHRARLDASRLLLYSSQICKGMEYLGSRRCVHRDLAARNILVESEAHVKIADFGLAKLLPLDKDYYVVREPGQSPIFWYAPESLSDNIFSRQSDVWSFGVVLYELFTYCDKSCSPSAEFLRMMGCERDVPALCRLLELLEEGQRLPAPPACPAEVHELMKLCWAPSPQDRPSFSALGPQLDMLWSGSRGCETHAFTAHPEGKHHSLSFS
How it was run: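 Human JAK3 kinase domain with 250 nM biotinylated Lyn substrate peptide and 8 µM ATP (final). Reaction started with enzyme, run 1 h at room temperature on streptavidin plate. Phosphorylation read by anti-phosphotyrosine HRP ELISA. Run in duplicate.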

[4] = target: Tyrosine-protein kinase JAK1 (Homo sapiens, UniProt P23458); assay: Inhibition of recombinant human N-terminal GST-tagged JAK1 catalytic domain (850 to 1154 residues) expressed in baculovirus expression system using Biotin-Lyn-Substrate2 after 1 hr by ELISA
Tyrosine-protein kinase JAK1, sequence (P23458 whole entry, the tested form may be a part): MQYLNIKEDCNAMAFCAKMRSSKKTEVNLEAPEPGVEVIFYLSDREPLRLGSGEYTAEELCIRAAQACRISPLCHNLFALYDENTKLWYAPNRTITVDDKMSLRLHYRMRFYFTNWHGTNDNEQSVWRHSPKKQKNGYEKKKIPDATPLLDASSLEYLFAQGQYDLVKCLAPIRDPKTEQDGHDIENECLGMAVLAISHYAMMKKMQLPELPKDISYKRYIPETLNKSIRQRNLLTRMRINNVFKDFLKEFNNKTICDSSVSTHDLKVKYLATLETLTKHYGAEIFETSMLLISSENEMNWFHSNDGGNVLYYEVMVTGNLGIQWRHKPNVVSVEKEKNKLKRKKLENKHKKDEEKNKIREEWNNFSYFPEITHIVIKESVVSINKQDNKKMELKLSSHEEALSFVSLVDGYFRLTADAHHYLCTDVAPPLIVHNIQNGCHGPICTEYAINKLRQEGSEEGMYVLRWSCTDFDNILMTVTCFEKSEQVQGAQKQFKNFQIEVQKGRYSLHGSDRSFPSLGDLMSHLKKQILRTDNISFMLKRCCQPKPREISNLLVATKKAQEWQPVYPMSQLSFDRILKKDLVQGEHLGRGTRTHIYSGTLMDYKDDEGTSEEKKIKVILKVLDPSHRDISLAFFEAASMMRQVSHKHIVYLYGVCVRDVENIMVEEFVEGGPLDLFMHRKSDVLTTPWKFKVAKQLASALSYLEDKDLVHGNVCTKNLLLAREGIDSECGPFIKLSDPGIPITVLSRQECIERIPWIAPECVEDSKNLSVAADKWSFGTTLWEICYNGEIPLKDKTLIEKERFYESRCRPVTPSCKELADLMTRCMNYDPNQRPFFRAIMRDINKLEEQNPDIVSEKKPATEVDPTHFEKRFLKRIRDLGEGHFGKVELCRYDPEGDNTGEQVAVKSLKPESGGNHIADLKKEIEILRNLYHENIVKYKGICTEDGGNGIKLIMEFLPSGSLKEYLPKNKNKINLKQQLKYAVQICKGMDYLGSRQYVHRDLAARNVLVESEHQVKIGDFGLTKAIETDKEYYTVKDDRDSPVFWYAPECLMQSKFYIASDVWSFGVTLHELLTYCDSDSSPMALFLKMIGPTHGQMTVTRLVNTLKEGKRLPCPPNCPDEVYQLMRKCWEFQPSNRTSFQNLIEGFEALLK

[5] = target: Tyrosine-protein kinase JAK2 (Homo sapiens, UniProt O60674); assay: Inhibition of recombinant human N-terminal His-tagged JAK2 catalytic domain (826 to 1132 residues) expressed in baculovirus expression system using Biotin-Lyn-Substrate2 after 1 hr by ELISA
Tyrosine-protein kinase JAK2, sequence (O60674 whole entry, the tested form may be a part): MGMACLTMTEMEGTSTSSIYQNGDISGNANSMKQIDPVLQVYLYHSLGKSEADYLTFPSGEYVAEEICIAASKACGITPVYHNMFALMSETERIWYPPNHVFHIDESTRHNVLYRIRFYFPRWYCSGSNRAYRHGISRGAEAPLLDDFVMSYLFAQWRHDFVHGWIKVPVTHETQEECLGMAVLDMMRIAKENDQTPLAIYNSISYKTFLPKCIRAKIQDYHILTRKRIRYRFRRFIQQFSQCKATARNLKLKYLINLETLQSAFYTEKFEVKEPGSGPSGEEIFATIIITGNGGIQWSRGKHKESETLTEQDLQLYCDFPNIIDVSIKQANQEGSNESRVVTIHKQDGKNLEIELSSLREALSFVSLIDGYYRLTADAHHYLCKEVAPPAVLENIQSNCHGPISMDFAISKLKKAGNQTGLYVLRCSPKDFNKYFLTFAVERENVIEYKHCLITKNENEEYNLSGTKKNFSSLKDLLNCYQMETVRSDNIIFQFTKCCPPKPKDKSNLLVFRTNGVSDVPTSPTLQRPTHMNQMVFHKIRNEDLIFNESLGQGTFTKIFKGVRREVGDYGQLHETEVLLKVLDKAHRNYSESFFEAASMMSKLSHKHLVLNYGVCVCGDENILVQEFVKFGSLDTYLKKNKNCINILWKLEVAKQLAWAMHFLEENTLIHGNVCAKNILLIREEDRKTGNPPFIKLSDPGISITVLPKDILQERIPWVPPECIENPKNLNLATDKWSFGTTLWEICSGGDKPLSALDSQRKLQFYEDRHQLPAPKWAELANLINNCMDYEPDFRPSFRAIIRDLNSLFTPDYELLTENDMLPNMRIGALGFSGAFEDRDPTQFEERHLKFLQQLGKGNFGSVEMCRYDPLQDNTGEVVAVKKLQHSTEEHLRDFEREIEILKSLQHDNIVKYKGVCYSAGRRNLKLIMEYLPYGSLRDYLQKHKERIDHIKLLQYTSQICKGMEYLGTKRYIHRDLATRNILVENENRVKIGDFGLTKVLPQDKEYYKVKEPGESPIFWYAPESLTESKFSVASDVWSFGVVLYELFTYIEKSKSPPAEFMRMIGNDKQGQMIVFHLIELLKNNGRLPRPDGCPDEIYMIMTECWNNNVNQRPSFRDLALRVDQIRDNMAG

[6] = Intrinsic clearance in Sprague-Dawley rat liver microsomes at 0.2 uM in presence of NADPH by LC-MS/MS analysis; format: ADME, microsome; conditions: read-out: CLH; how it was run: as §1
[7] = Inhibition of JAK1/JAK3 in Lewis rat splenocytes assessed as reduction in IL-2-induced T cell proliferation after 3 days by alamar blue assay; format: cell-based; conditions: 72 h
[8] = Cmax in Sprague-Dawley rat at 1 mg/kg, po administered as single dose by LC-MS/MS analysis; format: ADME, organism-based; parameters: dose 1 mg/kg, route oral; conditions: in vivo
How it was run: (§2)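 Male SD rats (Crl:CD(SD), 7 weeks old), food deprived before dosing; single oral dose of 1 mg/kg in 0.5 w/v% methylcellulose. Blood was sampled at multiple time points up to 24 h. Unchanged compound in plasma was measured by LC/MS/MS. Parameters were calculated from mean plasma concentrations (n=3) at each time point.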

[9] = Tmax in Sprague-Dawley rat at 1 mg/kg, po administered as single dose by LC-MS/MS analysis; format: ADME, organism-based; conditions: in vivo; how it was run: as §2
[10] = AUC (0 to infinity) in Sprague-Dawley rat at 1 mg/kg, po administered as single dose by LC-MS/MS analysis; format: ADME, organism-based; parameters: dose 1 mg/kg, route oral, time infinity; conditions: in vivo; how it was run: as §2
[11] = AUC (0 to infinity) in Sprague-Dawley rat at 1 mg/kg, iv administered as single dose by LC-MS/MS analysis; format: ADME, organism-based; parameters: dose 1 mg/kg, time infinity, route intravenous; conditions: in vivo
How it was run: as §2, with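 “intravenous” for “oral”, “10 v/v% propylene glycol.” for “0.5 w/v% methylcellulose.”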

[12] = Half life in Sprague-Dawley rat at 1 mg/kg, po administered as single dose by LC-MS/MS analysis; format: ADME, organism-based; conditions: in vivo; how it was run: as §2
[13] = Half life in Sprague-Dawley rat at 1 mg/kg, iv administered as single dose by LC-MS/MS analysis; format: ADME, organism-based; conditions: in vivo
How it was run: as §2, with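 “intravenous” for “oral”, “10 v/v% propylene glycol.” for “0.5 w/v% methylcellulose.”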

[14] = Total clearance in Sprague-Dawley rat at 1 mg/kg, iv administered as single dose by LC-MS/MS analysis; format: ADME, organism-based; conditions: in vivo
How it was run: as §2, with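 “intravenous” for “oral”, “10 v/v% propylene glycol.” for “0.5 w/v% methylcellulose.”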

[15] = Volume of distribution at steady state in Sprague-Dawley rat at 1 mg/kg, iv administered as single dose by LC-MS/MS analysis; format: ADME, organism-based; conditions: in vivo, read-out: Vdss
How it was run: as §2, with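 “intravenous” for “oral”, “10 v/v% propylene glycol.” for “0.5 w/v% methylcellulose.”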

[16] = Oral bioavailability in Sprague-Dawley rat at 1 mg/kg administered as single dose by LC-MS/MS analysis; format: ADME, organism-based; conditions: in vivo
How it was run: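 Fasted male SD rats, 7 weeks old, given 1 mg/kg as a single dose, orally in 0.5 w/v% methylcellulose and intravenously in 10 v/v% propylene glycol. Plasma was sampled up to 24 h and unchanged compound measured by LC/MS/MS. Bioavailability was derived from mean concentrations (n=3 per time point).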

| Compound | pIC50 [3] | pIC50 [4] | pIC50 [5] | CLint scaled at 0.2 µM [6] [mL/min/kg] | further results |
| --- | --- | --- | --- | --- | --- |
| C[C@@H]1CCCC[C@@H]1Nc1c(C(N)=O)cnc2[nH]ccc12 | – | – | – | – | CLint scaled [1]: > 1000 mL/min/kg; pIC50 [2]: 7.07 |
| NC(=O)c1cnc2[nH]ccc2c1NC12CC3CC(CC(C3)C1)C2 | 8.00 | 6.96 | 6.92 | – | – |
| Br.NC(=O)c1cnc2[nH]ccc2c1NC1C2CC3CC1CC(O)(C3)C2 (configuration not stated) | – | – | – | 124 | pIC50 [7]: 8.00; Cmax [8]: 126 ng/mL; Tmax [9]: 0.25 h; AUC(0-inf) [10]: 264 ng·h/mL; AUC(0-inf) [11]: 575 ng·h/mL; half-life [12]: 2.12 h; half-life [13]: 4.72 h; clearance [14]: 29 mL/min/kg; Vd [15]: 1.83 L/kg; bioavailability [16]: 45.9% |
| COC12CC3CC(C1)C(Nc1c(C(N)=O)cnc4[nH]ccc14)C(C3)C2 (configuration not stated) | 9.20 | 8.11 | 8.30 | > 1000 | – |
| NC(=O)c1cnc2[nH]ccc2c1NC1C2CC3CC1CC(F)(C3)C2 (configuration not stated) | 8.68 | 7.72 | 7.96 | > 1000 | – |
| NC(=O)c1cnc2[nH]ccc2c1NC1C2CC3CC(C2)CC1C3 (configuration not stated) | 8.68 | 7.92 | 7.96 | > 1000 | – |
| NC(=O)c1cnc2[nH]ccc2c1N[C@@H]1C[C@H]2CC[C@@H]1C2 (racemic) | 8.49 | 7.62 | 7.82 | 859 | – |
